Assay results published in ChEMBL document CHEMBL5247578, “Effective synthesis of benzimidazoles-imidazo[1,2-a]pyrazine conjugates: A comparative study of mono-and bis-benzimidazoles for antitumor activity” (Eur J Med Chem, 2019).

What was measured:
Format in all cases: functional
OVCAR-5 [1] = assay: Antiproliferative activity against human OVCAR-5 cells assessed as cell growth at 0.00001 M incubated for 48 hrs by SRB assay relative to control; details: read-out: Activity
U-251 [2] = assay: Antiproliferative activity against human U-251 cells assessed as cell growth at 0.00000001 M incubated for 48 hrs by SRB assay relative to control; details: dose 10 nM, read-out: Activity
DU-145 = assay: Growth inhibition against human DU-145 cells assessed as total growth inhibitory concentration incubated for 48 hrs by sulforhodamine B assay
OVCAR-4 = assay: Antiproliferative activity against human OVCAR-4 cells assessed as cell growth at 0.00000001 M incubated for 48 hrs by SRB assay relative to control; details: dose 10 nM, read-out: Activity
SF-268 [3] = assay: Antiproliferative activity against human SF-268 cells assessed as cell growth at 0.0000001 M incubated for 48 hrs by SRB assay relative to control; details: dose 100 nM, read-out: Activity
HCT-15 = assay: Antiproliferative activity against human HCT-15 cells assessed as cell growth at 0.00000001 M incubated for 48 hrs by SRB assay relative to control; details: dose 10 nM, read-out: Activity
Summary of the method: (§1)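 NCI-60 five-dose screen (10^-4 to 10^-8 M). Cells grown in RPMI 1640 with 5% FBS and 2 mM L-glutamine, plated at 5,000-40,000 cells/well and preincubated 24 h. Drug given from DMSO stock, then 48 h at 37 °C, 5% CO2. For adherent lines, cells fixed with cold TCA, SRB-stained and read at 515 nm. Percent growth taken against time-zero and untreated control.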

SK-MEL-28 = assay: Antiproliferative activity against human SK-MEL-28 cells assessed as cell growth at 0.00000001 M incubated for 48 hrs by SRB assay relative to control; details: dose 10 nM, read-out: Activity
PC-3 [4] = assay: Antiproliferative activity against human PC-3 cells assessed as cell growth at 0.000001 M incubated for 48 hrs by SRB assay relative to control; details: read-out: Activity
SF-268 [5] = assay: Antiproliferative activity against human SF-268 cells assessed as cell growth at 0.000001 M incubated for 48 hrs by SRB assay relative to control; details: read-out: Activity
Hs-578T = assay: Growth inhibition against human Hs-578T cells incubated for 48 hrs by sulforhodamine B assay
SNB-19 [6] = assay: Antiproliferative activity against human SNB-19 cells assessed as cell growth at 0.00001 M incubated for 48 hrs by SRB assay relative to control; details: read-out: Activity
SR [7] = assay: Antiproliferative activity against human SR cells assessed as cell growth at 0.00000001 M incubated for 48 hrs by SRB assay relative to control; details: dose 10 nM, read-out: Activity
HOP-62 = assay: Antiproliferative activity against human HOP-62 cells assessed as cell growth at 0.00001 M incubated for 48 hrs by SRB assay relative to control; details: read-out: Activity; summary of the method: as §1
MOLT-4 = assay: Antiproliferative activity against human MOLT-4 cells assessed as cell growth at 0.00000001 M incubated for 48 hrs by SRB assay relative to control; details: dose 10 nM, read-out: Activity
KM12 = assay: Growth inhibition against human KM12 cells incubated for 48 hrs by sulforhodamine B assay
NCI-H460 = assay: Antiproliferative activity against human NCI-H460 cells assessed as cell growth at 0.00000001 M incubated for 48 hrs by SRB assay relative to control; details: dose 10 nM, read-out: Activity
MDA-MB-231 = assay: Growth inhibition against human MDA-MB-231 cells assessed as total growth inhibitory concentration incubated for 48 hrs by sulforhodamine B assay
ACHN = assay: Antiproliferative activity against human ACHN cells assessed as cell growth at 0.0001 M incubated for 48 hrs by SRB assay relative to control; details: read-out: Activity
Summary of the method: (§2)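 NCI-60 five-dose screen over 10^-4–10^-8 M (10-fold dilutions). Cells grown in RPMI 1640 with 5% FBS and 2 mM L-glutamine, seeded at 5,000–40,000 cells/well and preincubated 24 h. Drug from DMSO stock, 48 h at 37 °C, 5% CO2. Adherent cells TCA-fixed and stained with 0.4% SRB; A515 read. Percent growth = (Ti−Tz)/(C−Tz)×100, or (Ti−Tz)/Tz×100 when Ti<Tz.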

U-251 [8] = assay: Antiproliferative activity against human U-251 cells assessed as cell growth at 0.000001 M incubated for 48 hrs by SRB assay relative to control; details: read-out: Activity
MCF7 = assay: Antiproliferative activity against human MCF7 cells assessed as cell growth inhibition by measuring lethal concentration incubated for 48 hrs by sulforhodamine B assay; details: read-out: LC50 (the source's name)
EKVX = assay: Antiproliferative activity against human EKVX cells assessed as cell growth at 0.00000001 M incubated for 48 hrs by SRB assay relative to control; details: dose 10 nM, read-out: Activity; summary of the method: as §1
SNB-19 [9] = assay: Antiproliferative activity against human SNB-19 cells assessed as cell growth at 0.0000001 M incubated for 48 hrs by SRB assay relative to control; details: dose 100 nM, read-out: Activity
SW-620 = assay: Antiproliferative activity against human SW620 cells assessed as cell growth at 0.00000001 M incubated for 48 hrs by SRB assay relative to control; details: dose 10 nM, read-out: Activity
NCI-H322M [10] = assay: Antiproliferative activity against human NCI-H322M cells assessed as cell growth at 0.0000001 M incubated for 48 hrs by SRB assay relative to control; details: dose 100 nM, read-out: Activity
A498 = assay: Antiproliferative activity against human A498 cells assessed as cell growth inhibition by measuring lethal concentration incubated for 48 hrs by sulforhodamine B assay; details: read-out: LC50 (the source's name)
SR [11] = assay: Growth inhibition against human SR cells incubated for 48 hrs by sulforhodamine B assay
NCI-H322M [12] = assay: Growth inhibition against human NCI-H322M cells assessed as total growth inhibitory concentration incubated for 48 hrs by sulforhodamine B assay
SF-539 = assay: Antiproliferative activity against human SF-539 cells assessed as cell growth at 0.00000001 M incubated for 48 hrs by SRB assay relative to control; details: dose 10 nM, read-out: Activity
PC-3 [13] = assay: Growth inhibition against human PC-3 cells incubated for 48 hrs by sulforhodamine B assay
NCI-H226 [14] = assay: Antiproliferative activity against human NCI-H226 cells assessed as cell growth at 0.0001 M incubated for 48 hrs by SRB assay relative to control; details: read-out: Activity
NCI-H226 [15] = assay: Antiproliferative activity against human NCI-H226 cells assessed as cell growth inhibition by measuring lethal concentration incubated for 48 hrs by sulforhodamine B assay; details: read-out: LC50 (the source's name)
RPMI-8226 = assay: Antiproliferative activity against human RPMI-8226 cells assessed as cell growth at 0.0000001 M incubated for 48 hrs by SRB assay relative to control; details: dose 100 nM, read-out: Activity
BT-549 = assay: Antiproliferative activity against human BT-549 cells assessed as cell growth at 0.00000001 M incubated for 48 hrs by SRB assay relative to control; details: dose 10 nM, read-out: Activity; summary of the method: as §2
OVCAR-5 [16] = assay: Antiproliferative activity against human OVCAR-5 cells assessed as cell growth at 0.0001 M incubated for 48 hrs by SRB assay relative to control; details: read-out: Activity
SF-268 [17] = assay: Antiproliferative activity against human SF-268 cells assessed as cell growth at 0.0001 M incubated for 48 hrs by SRB assay relative to control; details: read-out: Activity

Row | SMILES | growth at 10 µM (OVCAR-5 [1]) [%] | growth at 0.01 µM (U-251 [2]) [%] | TGI (DU-145) [nM] | growth at 0.01 µM (OVCAR-4) [%] | growth at 0.1 µM (SF-268 [3]) [%] | growth at 0.01 µM (HCT-15) [%] | growth at 0.01 µM (SK-MEL-28) [%] | growth at 1 µM (PC-3 [4]) [%] | growth at 1 µM (SF-268 [5]) [%] | GI50 (Hs-578T) [nM] | growth at 10 µM (SNB-19 [6]) [%] | growth at 0.01 µM (SR [7]) [%] | growth at 10 µM (HOP-62) [%] | growth at 0.01 µM (MOLT-4) [%] | GI50 (KM12) [nM] | growth at 0.01 µM (NCI-H460) [%] | TGI (MDA-MB-231) [nM] | growth at 100 µM (ACHN) [%] | growth at 1 µM (U-251 [8]) [%] | CC50 (MCF7) [nM] | also measured
1 | COc1ccc(-c2cn3ccnc3c(-c3ccc4ncn(C5CCCCC5)c4c3)n2)cc1 | 31 | 102 | > 100000 | 96 | 92 | 94 | 94 | 37 | 65 | 1160 | 22 | 102 | -1 | 100 | 1350 | 104 | > 100000 | 23 | 69 | > 100000 | growth at 0.01 µM (EKVX): 87%; growth at 0.1 µM (SNB-19 [9]): 108%; growth at 0.01 µM (SW-620): 98%; growth at 0.1 µM (NCI-H322M [10]): 90%; CC50 (A498): > 100000 nM; GI50 (SR [11]): 890 nM; TGI (NCI-H322M [12]): > 100000 nM; growth at 0.01 µM (SF-539): 87%; GI50 (PC-3 [13]): 621 nM; growth at 100 µM (NCI-H226 [14]): 39%; CC50 (NCI-H226 [15]): > 100000 nM; growth at 0.1 µM (RPMI-8226): 108%; growth at 0.01 µM (BT-549): 8%; growth at 100 µM (OVCAR-5 [16]): 56%; growth at 100 µM (SF-268 [17]): 29%
2 | c1ccc(Cn2cnc3ccc(-c4nc(-c5ccc6c(c5)ncn6C5CCCCC5)cn5ccnc45)cc32)cc1 | -3 | 98 | 2100 | 94 | 94 | 92 | 94 | 75 | 82 | 2710 | 28 | 98 | -15 | 112 | 2090 | 103 | 3690 | 23 | 83 | > 100000 | growth at 0.01 µM (EKVX): 89%; growth at 0.1 µM (SNB-19 [9]): 103%; growth at 0.01 µM (SW-620): 100%; growth at 0.1 µM (NCI-H322M [10]): 91%; CC50 (A498): 6850 nM; GI50 (SR [11]): 1680 nM; TGI (NCI-H322M [12]): > 100000 nM; growth at 0.01 µM (SF-539): 88%; GI50 (PC-3 [13]): 1970 nM; growth at 100 µM (NCI-H226 [14]): 36%; CC50 (NCI-H226 [15]): > 100000 nM; growth at 0.1 µM (RPMI-8226): 113%; growth at 0.01 µM (BT-549): 85%; growth at 100 µM (OVCAR-5 [16]): 21%; growth at 100 µM (SF-268 [17]): 5%
